The results in this text go back to ChEMBL document CHEMBL3393048, “Discovery of potent cytotoxic ortho-aryl chalcones as new scaffold targeting tubulin and mitosis with affinity-based fluorescence” (J Med Chem, 2014).

Broadly, the pIC50 is the negative decadic logarithm of the IC50, by convention in mol/L. Higher therefore signals a low IC50.

SMILES strings stand for the structures. pIC50: −log10 of the molar value.

Common to all, as to format: functional, cell-based
One experiment concerns MCF7. Briefly: Antiproliferative activity against human MCF7 cells after 48 hrs by SRB method. The conditions noted are these: MCF7, 48 h. The method in brief:
(§1)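 SRB assay. Cells in DMEM high glucose with 10% FBS were seeded at 5000/well and grown 24 h; a day-0 plate was fixed at that point. Compounds were added in triplicate for 48 h. IC50 came from nonlinear regression of dose–response curves from at least two independent experiments.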
(In SRB staining, fixed cells bind dye roughly in proportion to their protein.)

Experiment [1] can be described thus: Antiproliferative activity against human CNE2 cells after 48 hrs by SRB method. Particulars: CNE-2, 48 h. The method in brief:
as §1

Another experiment concerns A549. In words: Antiproliferative activity against human A549 cells after 48 hrs by SRB method. Particulars: A549, 48 h. The method in brief:
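SRB assay. Cells in DMEM high glucose with 10% FBS were seeded at 5000/well and grown 24 h; a day-0 plate was fixed at that point. Compounds were added in triplicate for 48 h. Cells were fixed with TCA at 4 °C for 1 h, stained with 0.4% SRB, and the dye was solubilized in 10 mM Tris pH 10.4. OD was read at 515 nm with day-0 OD subtracted. IC50 came from nonlinear regression of dose–response curves from at least two independent experiments.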

The next experiment has as its system SW480. Briefly: Antiproliferative activity against human SW480 cells after 48 hrs by SRB method. The conditions noted are these: SW480, 48 h. The method, boiled down: as §1
A further experiment concerns HepG2. Briefly: Antiproliferative activity against human HepG2 cells after 48 hrs by SRB method. Particulars: HepG2, 48 h. The method in brief:
as §1

With `COc1ccc(C(=O)/C=C/c2ccccc2-c2ccc(F)cc2)cc1O`, the negative-log IC50 (pIC50) is 6.25 in the experiment on MCF7; 6.12 in experiment [1]; 6.03 in the experiment on A549; 6.47 in the experiment on SW480; 6.72 in the experiment on HepG2.
As to `COc1ccc(CNC(=O)c2ccccc2-c2ccc(F)cc2)cc1`, the pIC50 (with MCF7; in experiment [1]; in the experiment on A549; in the experiment with SW480; in the experiment on HepG2) was less than 4.30 throughout.
In the case of `COc1ccc(CNC(=O)c2ccccc2-c2ccc(F)cc2)cc1OC`, the pIC50 (in the experiment with MCF7; in experiment [1]; in the experiment with A549; in the experiment with SW480; with HepG2) was less than 4.30 each time.
`COc1ccc(C(=O)/C=C/c2ccccc2-c2ccc(F)nc2)cc1O`: the pIC50 was 5.70 in the experiment with MCF7; 5.68 in experiment [1]; 5.49 with A549; 5.80 in the experiment on SW480; 5.74 in the experiment on HepG2.
For the compound `COc1cc(C(=O)/C=C/c2ccccc2-c2ccc(F)nc2)ccc1O`, the negative-log IC50 (pIC50) is 4.57 in the experiment with MCF7; 4.72 in experiment [1]; 4.89 in the experiment with A549; 5.07 in the experiment on SW480; 5.00 with HepG2.
As to `O=C(/C=C/c1ccccc1-c1ccc(F)cc1)c1cccc(O)c1`, the pIC50 in the experiment on MCF7 was 5.03; in experiment [1], 5.14; with A549 it was 5.16; in the experiment with SW480, 5.06; with HepG2, 5.38.
Take `COc1ccc(/C=C/C(=O)c2ccccc2-c2ccc(OC)c(OC)c2OC)cc1O`: the pIC50 in the experiment with MCF7 is 6.32; in experiment [1], 6.80; with A549 it was 6.72; in the experiment with SW480, 6.77; in the experiment with HepG2, 6.64.
With `COc1cc(C(=O)/C=C/c2ccccc2-c2ccc(F)cc2)ccc1O`, the pIC50 with MCF7 is 5.27; in experiment [1], 5.32; in the experiment on A549, 5.34; with SW480, 5.38; in the experiment on HepG2, 5.51.
Take `COc1cc(CNC(=O)c2ccccc2-c2ccc(F)cc2)cc(OC)c1OC`: the negative logarithm of the IC50 (pIC50) (with MCF7; in experiment [1]; in the experiment on A549; in the experiment with SW480; in the experiment on HepG2) was less than 4.30 throughout.
For `COc1ccc(C(=O)/C=C/c2ccccc2-c2ccc(F)cc2)cc1`, the pIC50 in the experiment on MCF7 is 5.06; in experiment [1], 5.05; with A549, 5.09; in the experiment with SW480, 5.08; in the experiment with HepG2, 5.20.
As to `COc1ccc(/C=C/C(=O)c2ccccc2-c2ccc(F)cc2)cc1OC`, the pIC50 in the experiment on MCF7 is 6.62; in experiment [1], 7.09; in the experiment with A549 it was 6.36; with SW480, 6.24; in the experiment on HepG2 it was 7.02.
Turning to `Cc1ccc(/C=C/C(=O)c2ccccc2-c2ccc(F)cc2)o1`, the negative logarithm of the IC50 (pIC50) is 4.64 in the experiment with MCF7; 4.85 in experiment [1]; 4.51 in the experiment on A549; 4.64 in the experiment with SW480; 4.92 in the experiment with HepG2.
For the compound `COc1cc(C(=O)/C=C/c2ccccc2-c2ccc(F)cc2)cc(OC)c1OC`, the negative-log IC50 (pIC50) with MCF7 is 5.04; in experiment [1] it was 5.42; in the experiment on A549, 5.66; in the experiment with SW480, 5.66; in the experiment with HepG2, 4.92.
For `COc1ccc(OC)c(/C=C/C(=O)c2ccccc2-c2ccc(F)cc2)c1`, the negative logarithm of the IC50 (pIC50) with MCF7 is 5.77; in experiment [1] it was 6.12; with A549, 5.96; in the experiment with SW480, 5.62; with HepG2, 6.28.
Take `COc1ccc(/C=C/C(=O)c2ccccc2-c2cccnc2)cc1`: the pIC50 in the experiment on MCF7 is 6.08; in experiment [1], 7.19; in the experiment on A549, 6.24; with SW480, 6.70; with HepG2, 7.01.
As for `O=C(/C=C/c1ccccc1-c1ccc(F)nc1)c1cccc(O)c1`, the negative-log IC50 (pIC50) in the experiment on MCF7 is 4.92; in experiment [1], 5.06; in the experiment with A549 it was 5.16; with SW480, 5.13; in the experiment on HepG2 it was 5.19.
